From ChEMBL document CHEMBL4665883, “Development of DHQ-based chemical biology probe to profile cellular targets for HBV” (Bioorg Med Chem Lett, 2020)
Where a name gives a salt, the structure may show the parent alone. Activity calls are given as the source filed them. The rule behind the calls is not given here.

Key:
[1] = biological target: Terminal nucleotidyltransferase 4B (Homo sapiens) (UniProt Q8NDF8); assay: Binding affinity to PAPD5 in human HePAD38 cells infected with HBV assessed as protein labelling at 20 uM after 1 hr by photoaffinity labelling in-situ fluorescence gel-based LC-MS/MS analysis; assay type: cell-based
How it was run: (§1)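 Live HepAD38 cells incubated 1 h with photoaffinity probe at 20 μM final, then UV-irradiated. Cells were harvested and homogenized in HEPES lysis buffer. Lysates underwent copper-catalysed click conjugation to biotin-Diazo-azide, then large-scale affinity enrichment, with bound proteins identified by LC–MS/MS.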

[2] = biological target: T1, Isocitrate dehydrogenase [NADP], mitochondrial (Homo sapiens) (UniProt P48735); assay: Binding affinity to IDH in human HePAD38 cells infected with HBV assessed as protein labelling at 20 uM after 1 hr by photoaffinity labelling in-situ fluorescence gel-based LC-MS/MS analysis; assay type: cell-based; how it was run: as §1
T1 sequence (whole entry): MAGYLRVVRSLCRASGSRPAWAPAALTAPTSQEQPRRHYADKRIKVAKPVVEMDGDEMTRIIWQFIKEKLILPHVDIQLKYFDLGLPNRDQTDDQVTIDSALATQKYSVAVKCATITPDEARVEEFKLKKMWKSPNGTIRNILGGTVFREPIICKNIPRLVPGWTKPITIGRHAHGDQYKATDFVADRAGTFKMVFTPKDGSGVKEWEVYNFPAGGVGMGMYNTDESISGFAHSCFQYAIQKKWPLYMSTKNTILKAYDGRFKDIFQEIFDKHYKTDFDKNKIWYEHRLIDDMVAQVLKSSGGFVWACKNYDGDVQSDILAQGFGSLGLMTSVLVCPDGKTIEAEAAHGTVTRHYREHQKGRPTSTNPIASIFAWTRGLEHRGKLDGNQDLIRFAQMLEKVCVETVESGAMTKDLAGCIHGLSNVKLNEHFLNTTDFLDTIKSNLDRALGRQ

[3] = biological target: T2, Aldehyde dehydrogenase 1A1 (Homo sapiens) (UniProt P00352); assay: Binding affinity to RALDH1 in human HePAD38 cells infected with HBV assessed as protein labelling at 20 uM after 1 hr by photoaffinity labelling in-situ fluorescence gel-based LC-MS/MS analysis; assay type: cell-based; how it was run: as §1
T2 sequence (whole entry): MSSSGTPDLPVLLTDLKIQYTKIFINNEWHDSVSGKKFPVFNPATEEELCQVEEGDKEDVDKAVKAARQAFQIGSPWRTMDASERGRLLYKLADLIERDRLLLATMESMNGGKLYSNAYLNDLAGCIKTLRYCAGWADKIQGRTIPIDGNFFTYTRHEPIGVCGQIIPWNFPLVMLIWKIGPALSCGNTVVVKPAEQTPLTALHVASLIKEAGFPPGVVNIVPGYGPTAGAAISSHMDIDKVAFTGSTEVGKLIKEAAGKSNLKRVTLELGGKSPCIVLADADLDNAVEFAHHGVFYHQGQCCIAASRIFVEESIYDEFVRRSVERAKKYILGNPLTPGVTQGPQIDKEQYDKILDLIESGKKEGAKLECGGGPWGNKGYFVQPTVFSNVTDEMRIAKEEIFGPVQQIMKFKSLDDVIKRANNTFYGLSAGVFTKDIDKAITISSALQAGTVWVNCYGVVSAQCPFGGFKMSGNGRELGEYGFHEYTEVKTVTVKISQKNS

Hepatitis B virus [4] = assay: Antiviral activity against Hepatitis B virus infected in human HepG2.2.15 cells assessed as reduction in HBV DNA level in cell supernatants incubated for 5 days by real time PCR analysis; assay type: functional, organism-based; settings: HepG2.2.15, 120 h
[5] = biological target: Poly(rC)-binding protein 1 (Homo sapiens) (UniProt Q15365); assay: Binding affinity to PCBP1 in human HePAD38 cells infected with HBV assessed as protein labelling at 20 uM after 1 hr by photoaffinity labelling in-situ fluorescence gel-based LC-MS/MS analysis; assay type: cell-based; how it was run: as §1
[6] = biological target: 60 kDa heat shock protein, mitochondrial (Homo sapiens) (UniProt P10809); assay: Binding affinity to 60 kDa HSP60 in human HePAD38 cells infected with HBV assessed as protein labelling at 20 uM after 1 hr by photoaffinity labelling in-situ fluorescence gel-based LC-MS/MS analysis; assay type: cell-based; how it was run: as §1
[7] = Cytotoxicity against human HepG2.2.15 cells assessed as reduction in cell viability; assay type: cell-based, HepG2 2.2.15
Hepatitis B virus [8] = assay: Antiviral activity against Hepatitis B virus infected in human HepG2.2.15 cells assessed as reduction in HBsAg level in cell supernatants incubated for 5 days by AlphaLisa assay; assay type: functional, organism-based; settings: HepG2.2.15, 120 h
[9] = biological target: T3, Aldehyde dehydrogenase X, mitochondrial (Homo sapiens) (UniProt P30837); assay: Binding affinity to ALDH X in human HePAD38 cells infected with HBV assessed as protein labelling at 20 uM after 1 hr by photoaffinity labelling in-situ fluorescence gel-based LC-MS/MS analysis; assay type: cell-based; how it was run: as §1
T3 sequence (whole entry): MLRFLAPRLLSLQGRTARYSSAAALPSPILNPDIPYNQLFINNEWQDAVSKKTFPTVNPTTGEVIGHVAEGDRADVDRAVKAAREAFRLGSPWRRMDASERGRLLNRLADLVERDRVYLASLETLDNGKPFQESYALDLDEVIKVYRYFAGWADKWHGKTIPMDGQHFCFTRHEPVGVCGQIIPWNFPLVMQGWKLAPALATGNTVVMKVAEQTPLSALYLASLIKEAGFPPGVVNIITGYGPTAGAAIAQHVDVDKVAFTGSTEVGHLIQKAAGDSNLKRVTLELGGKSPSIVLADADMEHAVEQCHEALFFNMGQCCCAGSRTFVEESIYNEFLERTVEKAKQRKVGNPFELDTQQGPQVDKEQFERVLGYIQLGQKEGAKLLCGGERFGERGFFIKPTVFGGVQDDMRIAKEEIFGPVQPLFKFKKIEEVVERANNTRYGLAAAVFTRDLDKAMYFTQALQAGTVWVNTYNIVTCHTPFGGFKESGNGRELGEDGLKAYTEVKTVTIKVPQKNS

[10] = biological target: Terminal nucleotidyltransferase 4A (Homo sapiens) (UniProt Q5XG87); assay: Binding affinity to PAPD7 in human HePAD38 cells infected with HBV assessed as protein labelling at 20 uM after 1 hr by photoaffinity labelling in-situ fluorescence gel-based LC-MS/MS analysis; assay type: cell-based; how it was run: as §1
[11] = biological target: T4, Heme oxygenase 2 (Homo sapiens) (UniProt P30519); assay: Binding affinity to HMOX2 in human HePAD38 cells infected with HBV assessed as protein labelling at 20 uM after 1 hr by photoaffinity labelling in-situ fluorescence gel-based LC-MS/MS analysis; assay type: cell-based; how it was run: as §1
T4 sequence (whole entry): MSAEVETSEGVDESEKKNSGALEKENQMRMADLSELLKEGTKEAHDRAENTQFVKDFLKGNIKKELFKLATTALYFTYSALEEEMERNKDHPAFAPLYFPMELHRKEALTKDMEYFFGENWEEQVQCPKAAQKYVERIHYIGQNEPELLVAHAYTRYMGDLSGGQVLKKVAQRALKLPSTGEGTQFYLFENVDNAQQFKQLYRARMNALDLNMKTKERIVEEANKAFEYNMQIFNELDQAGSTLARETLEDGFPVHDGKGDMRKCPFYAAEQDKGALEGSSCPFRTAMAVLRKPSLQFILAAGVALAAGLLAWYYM

Terminal nucleotidyltransferase 4B (Homo sapiens), sequence (Q8NDF8 whole entry): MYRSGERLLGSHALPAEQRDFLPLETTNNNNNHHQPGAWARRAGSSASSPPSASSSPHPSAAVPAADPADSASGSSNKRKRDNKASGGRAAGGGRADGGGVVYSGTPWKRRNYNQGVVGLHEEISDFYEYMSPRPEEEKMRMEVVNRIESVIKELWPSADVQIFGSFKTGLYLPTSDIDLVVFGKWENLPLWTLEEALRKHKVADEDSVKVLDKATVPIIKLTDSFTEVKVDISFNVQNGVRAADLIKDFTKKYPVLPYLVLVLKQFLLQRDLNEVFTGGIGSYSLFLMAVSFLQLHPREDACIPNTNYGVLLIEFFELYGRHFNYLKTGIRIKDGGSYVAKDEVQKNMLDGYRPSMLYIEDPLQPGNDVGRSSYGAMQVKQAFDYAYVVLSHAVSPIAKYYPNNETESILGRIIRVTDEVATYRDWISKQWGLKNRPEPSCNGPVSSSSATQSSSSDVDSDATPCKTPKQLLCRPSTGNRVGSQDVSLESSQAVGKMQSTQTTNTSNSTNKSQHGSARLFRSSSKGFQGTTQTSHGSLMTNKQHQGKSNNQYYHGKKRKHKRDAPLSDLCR
60 kDa heat shock protein, mitochondrial (Homo sapiens), sequence (P10809 whole entry): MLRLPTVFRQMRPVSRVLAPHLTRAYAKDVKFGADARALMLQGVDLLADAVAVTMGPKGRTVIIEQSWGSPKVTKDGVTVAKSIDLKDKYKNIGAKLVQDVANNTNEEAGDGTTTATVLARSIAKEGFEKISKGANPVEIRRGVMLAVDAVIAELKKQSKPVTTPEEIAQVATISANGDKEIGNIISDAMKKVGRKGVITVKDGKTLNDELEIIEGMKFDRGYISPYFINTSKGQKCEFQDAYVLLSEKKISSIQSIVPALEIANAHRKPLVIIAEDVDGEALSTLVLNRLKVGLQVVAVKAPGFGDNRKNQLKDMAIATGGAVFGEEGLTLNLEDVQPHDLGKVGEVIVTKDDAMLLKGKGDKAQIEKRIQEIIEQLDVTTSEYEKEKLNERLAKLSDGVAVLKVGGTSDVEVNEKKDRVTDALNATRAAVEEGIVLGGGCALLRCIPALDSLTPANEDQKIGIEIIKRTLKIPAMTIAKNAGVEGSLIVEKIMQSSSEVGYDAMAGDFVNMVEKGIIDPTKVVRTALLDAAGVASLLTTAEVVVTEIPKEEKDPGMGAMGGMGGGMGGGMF
Terminal nucleotidyltransferase 4A (Homo sapiens), sequence (Q5XG87 whole entry): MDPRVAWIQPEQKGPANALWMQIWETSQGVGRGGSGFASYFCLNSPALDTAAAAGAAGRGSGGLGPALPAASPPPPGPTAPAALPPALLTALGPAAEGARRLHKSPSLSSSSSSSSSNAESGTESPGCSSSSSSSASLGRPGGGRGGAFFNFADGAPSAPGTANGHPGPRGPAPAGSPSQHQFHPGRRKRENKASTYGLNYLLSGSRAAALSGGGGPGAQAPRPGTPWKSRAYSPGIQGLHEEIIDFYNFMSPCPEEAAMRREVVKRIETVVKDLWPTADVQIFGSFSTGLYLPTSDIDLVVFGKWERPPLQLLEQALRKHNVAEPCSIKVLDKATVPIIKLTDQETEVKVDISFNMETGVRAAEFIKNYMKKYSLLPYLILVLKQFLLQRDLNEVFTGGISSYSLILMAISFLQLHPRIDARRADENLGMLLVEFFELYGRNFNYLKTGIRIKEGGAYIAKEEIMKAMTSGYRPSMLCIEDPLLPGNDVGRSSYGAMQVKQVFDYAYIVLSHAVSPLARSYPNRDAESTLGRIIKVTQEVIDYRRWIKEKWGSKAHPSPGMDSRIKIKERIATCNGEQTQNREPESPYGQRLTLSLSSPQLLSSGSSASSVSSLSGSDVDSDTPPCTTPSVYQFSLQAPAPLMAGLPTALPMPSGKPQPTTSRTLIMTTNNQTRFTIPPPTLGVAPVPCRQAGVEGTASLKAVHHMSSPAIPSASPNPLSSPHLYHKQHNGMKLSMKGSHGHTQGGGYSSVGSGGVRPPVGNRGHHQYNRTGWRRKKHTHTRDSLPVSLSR
Poly(rC)-binding protein 1 (Homo sapiens), sequence (Q15365 whole entry): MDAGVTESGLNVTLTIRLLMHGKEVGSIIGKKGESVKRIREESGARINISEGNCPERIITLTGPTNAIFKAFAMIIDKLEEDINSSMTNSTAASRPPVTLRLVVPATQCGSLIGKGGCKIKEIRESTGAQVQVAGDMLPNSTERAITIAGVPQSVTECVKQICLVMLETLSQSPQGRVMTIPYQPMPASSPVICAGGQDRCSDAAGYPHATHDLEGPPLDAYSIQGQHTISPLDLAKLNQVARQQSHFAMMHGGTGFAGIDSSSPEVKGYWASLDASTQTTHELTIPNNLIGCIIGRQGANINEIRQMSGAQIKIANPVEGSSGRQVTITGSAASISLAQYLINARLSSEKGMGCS

Row | SMILES | EC50 (Hepatitis B virus [4]) [nM] | EC50 (Hepatitis B virus [8]) [nM] | other results
1 | C#CCCC1(CCOc2cc3c(cc2C(=O)OC)-c2cc(=O)c(C(=O)O)cn2[C@H](C(C)C)C3)N=N1 | 3.2 | 5.6 | Activity [1]: inactive; Activity [2]: Active; Activity [3]: Active; Activity [5]: Active; Activity [6]: Active; CC50 [7]: > 150000 nM; Activity [9]: Active; Activity [10]: inactive; Activity [11]: Active
2 | C#CCCC1(CCOc2cc3c(cc2C(=O)OC)-c2cc(=O)c(C(=O)O)cn2[C@@H](C(C)C)C3)N=N1 | 82.2 | 305 | CC50 [7]: > 150000 nM
3 | CC(C)OC(=O)OCOP(=O)(CO[C@H](C)Cn1cnc2c(N)ncnc21)OCOC(=O)OC(C)C [TENOFOVIR DISOPROXIL FUMARATE] | 13.8 | > 1000 | 
4 | COCCCOc1cc2c(cc1OC)-c1cc(=O)c(-c3csc(N)n3)cn1C(C(C)C)C2 (stereo not drawn) | 816 | 367 | 
5 | COC(=O)c1cc2c(cc1N1CCCC1)CC(C(C)C)n1cc(C(=O)O)c(=O)cc1-2 (stereo not drawn) | 3 | 5.7 | 
6 | COCCCOc1cc2c(cc1OC)-c1cc(=O)c(C(=O)O)cn1C(C(C)C)C2 (racemic) | 3 | 1.3 | 
7 | COCCCOc1cc2c(cc1C(=O)OC)-c1cc(=O)c(C(=O)O)cn1C(C(C)C)C2 (stereo not drawn) | 6.1 | 2.25 | 
8 | COC(=O)c1cc2c(cc1O)CC(C(C)C)n1cc(C(=O)O)c(=O)cc1-2 (stereo not drawn) | 89.5 | 412 | 
9 | COCCCOc1cc2c(cc1OCCOc1ccccc1)-c1cc(=O)c(C(=O)O)cn1C(C(C)C)C2 (stereo not drawn) | 32.5 | 154 | 
